Laboratory results taken from ChEMBL document CHEMBL5096224, “First-in-Class Dual Mechanism Ferroptosis-HDAC Inhibitor Hybrids” (J Med Chem, 2022).
Calls of active or inactive are those of the source. The calls are words filed in the database; no cut-off is given here.

Legend:
NCI-H522 [1] = assay: Cytotoxicity against human NCI-H522 cells assessed as reduction in cell viability incubated for 30 mins by methylene blue staining based analysis; conditions: NCI-H522, 0.5 h
HCT-116 = assay: Cytotoxicity against human HCT-116 cells assessed as reduction in cell viability incubated for 30 mins by methylene blue staining based analysis; conditions: HCT-116, 0.5 h
NCI-H522 [2] = assay: Cytotoxicity against human NCI-H522 cells assessed as reduction in cell survival at 1 to 5 uM incubated for 3 days in presence of ferroptosis inhibitor, liproxstatin-1 by methylene blue staining based analysis; format: functional; conditions: dose 1-5 µM, time 3.0 day
Histone deacetylase 1 = Histone deacetylase 1 (Homo sapiens, UniProt Q13547); assay: Inhibition of full length his6/FLAG-tagged human recombinant HDAC1(1 to 482 residues) expressed in Sf9 insect cells
[3] = molecular target: T1, Protein deacetylase HDAC6 (Homo sapiens, UniProt Q9UBN7); assay: Inhibition of full length C-terminal FLAG-tagged human recombinant HDAC6 expressed inSf9 insect cells; design: species or system Sf9
T1 sequence (Q9UBN7 whole entry): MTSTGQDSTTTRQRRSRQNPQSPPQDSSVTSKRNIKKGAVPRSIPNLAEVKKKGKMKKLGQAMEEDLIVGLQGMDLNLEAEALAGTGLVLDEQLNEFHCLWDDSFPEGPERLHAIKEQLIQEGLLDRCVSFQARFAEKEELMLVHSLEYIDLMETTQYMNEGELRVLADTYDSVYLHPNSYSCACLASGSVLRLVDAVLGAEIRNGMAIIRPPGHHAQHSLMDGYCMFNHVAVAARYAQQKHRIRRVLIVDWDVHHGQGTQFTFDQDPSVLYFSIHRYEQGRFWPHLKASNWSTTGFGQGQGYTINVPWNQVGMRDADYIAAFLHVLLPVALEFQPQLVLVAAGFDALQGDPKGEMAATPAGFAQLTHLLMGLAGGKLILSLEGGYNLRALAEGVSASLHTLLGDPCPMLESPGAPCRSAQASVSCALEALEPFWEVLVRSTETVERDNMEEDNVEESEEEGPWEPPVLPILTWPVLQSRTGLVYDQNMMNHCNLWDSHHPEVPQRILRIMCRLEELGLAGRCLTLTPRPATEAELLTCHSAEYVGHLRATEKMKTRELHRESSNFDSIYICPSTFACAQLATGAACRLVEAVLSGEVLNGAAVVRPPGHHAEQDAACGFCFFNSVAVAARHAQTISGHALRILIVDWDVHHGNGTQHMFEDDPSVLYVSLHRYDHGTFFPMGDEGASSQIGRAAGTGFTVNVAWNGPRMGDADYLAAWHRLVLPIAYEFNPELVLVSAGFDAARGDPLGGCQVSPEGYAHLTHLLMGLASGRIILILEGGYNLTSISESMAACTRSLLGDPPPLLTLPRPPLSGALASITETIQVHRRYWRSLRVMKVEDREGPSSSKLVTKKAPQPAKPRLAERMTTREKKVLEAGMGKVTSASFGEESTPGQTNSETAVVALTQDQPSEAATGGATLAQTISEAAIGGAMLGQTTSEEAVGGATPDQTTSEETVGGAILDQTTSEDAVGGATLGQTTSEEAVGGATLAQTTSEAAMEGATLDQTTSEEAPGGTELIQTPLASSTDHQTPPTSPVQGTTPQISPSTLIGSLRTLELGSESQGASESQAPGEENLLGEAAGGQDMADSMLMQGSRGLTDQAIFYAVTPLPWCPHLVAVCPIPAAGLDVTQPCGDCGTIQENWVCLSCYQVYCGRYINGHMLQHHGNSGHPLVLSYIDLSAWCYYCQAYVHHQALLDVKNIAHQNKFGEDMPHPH

Histone deacetylase 3 = Histone deacetylase 3 (Homo sapiens, UniProt O15379); assay: Inhibition of full length C-terminal his6/FLAG-tagged human recombinant HDAC3 ([…]) expressed in Sf9 insect cells
Histone deacetylase 8 = molecular target: T2, Histone deacetylase 8 (Homo sapiens, UniProt Q9BY41); assay: Inhibition of full length C-terminal his-tagged human recombinant HDAC8 expressed in Sf9 insect cells
T2 sequence (Q9BY41 whole entry): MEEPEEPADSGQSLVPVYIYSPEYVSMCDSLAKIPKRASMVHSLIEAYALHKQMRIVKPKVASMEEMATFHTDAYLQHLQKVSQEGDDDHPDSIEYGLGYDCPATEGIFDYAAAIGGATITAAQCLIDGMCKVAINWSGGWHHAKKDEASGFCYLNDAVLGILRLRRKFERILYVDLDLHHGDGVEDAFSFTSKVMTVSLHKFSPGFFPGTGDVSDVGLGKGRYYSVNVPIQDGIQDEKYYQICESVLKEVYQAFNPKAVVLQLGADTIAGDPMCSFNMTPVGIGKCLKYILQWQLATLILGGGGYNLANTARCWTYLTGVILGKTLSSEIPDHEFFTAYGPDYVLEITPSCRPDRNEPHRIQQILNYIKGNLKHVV

[4] = molecular target: Protein deacetylase HDAC6 (Homo sapiens) (UniProt Q9UBN7); assay: Inhibition of HDAC6 in human NCI-H522 cells assessed as increase in acetylation of tubulin at 5 uM measured for 3 days by Western blot analysis; format: cell-based; conditions: time 3.0 day
Histone deacetylase 2 = Histone deacetylase 2 (Homo sapiens, UniProt Q92769)
Histone deacetylase 4 = Histone deacetylase 4 (Homo sapiens, UniProt P56524); assay: Inhibition of […] N-terminal GST/C-terminal his-tagged human recombinant HDAC4 (627 to 1084 residues) expressed in Sf9 insect cells
[5] = Cytotoxicity against human WI-38 cells assessed as reduction in cell survival incubated for 30 mins by methylene blue staining based analysis
NCI-H522 [6] = assay: Induction of ferroptosis in human NCI-H522 cells assessed as induction of lipid peroxidase accumulation at 10 uM incubated for 4 days in presence of Lipoxstatin-1 by C11-BODIPY-581/591 staining based flow cytometry analysis; format: functional, cell-based
NCI-H522 [7] = assay: Induction of ferroptosis in human NCI-H522 cells assessed as viability at 20 uM incubated after 8 to 12 hrs by microscopic analysis; format: functional, cell-based; conditions: time lower 8.0 hrs, time upper […]
How it was run: (§1)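 Time-lapse imaging used NCI-H522 cells adhered overnight and equilibrated to 10% CO2, held in sealed flasks on a 37 °C stage. Frames were taken every 12 min, 300 in total, with a ×40 objective. For Kaplan–Meier curves, at least 100 cells were scored, with death counted per 1 h or 0.2 h interval.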

[8] = Neurotoxicity in human SH-SY5Y cells assessed as decrease in cell viability at 2.32 uM incubated for 3 days; format: toxicity, cell-based; conditions: 72 h, time 3 day
How it was run: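 SH-SY5Y cells were grown on poly-D-lysine in DMEM/F12 with 10% FBS and seeded at 15,000/well 36 h before dosing, with DMSO as vehicle. Viability was read by MTT: 2 h at 37 °C, then solubilization for 1 h and absorbance at 570. Data are triplicates from three separate experiments.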

NCI-H522 [9] = assay: Induction of ferroptosis in human NCI-H522 cells assessed as induction of lipid peroxidase accumulation at 10 uM incubated for 6 hrs by C11-BODIPY-581/591 staining based flow cytometry analysis; format: functional, cell-based
How it was run: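 NCI-H522 cells were plated overnight to about 70% density and treated at 10 μM. C11-BODIPY 581/591 (1 μM) was added at the time of treatment. After 6 h, cells were trypsinized, washed, resuspended in PBS with 2% FBS and analysed by flow cytometry, 20 × 10³ cells per sample.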

NCI-H522 [10] = assay: Induction of ferroptosis in human NCI-H522 cells assessed as viability at 5 uM incubated at 0.2 to 10.2 hrs by microscopic analysis; format: functional, cell-based; conditions: time 0.2-10.2 hrs; how it was run: as §1
NCI-H522 [11] = assay: Induction of cell cycle arrest in human NCI-H522 cells assessed as accumulation at S phase 5 uM incubated for 24 to 72 hrs by PI staining based flow cytometric analysis; format: functional; conditions: time lower […], time upper […]
NCI-H522 [12] = assay: Induction of cell cycle arrest in human NCI-H522 cells assessed as accumulation at G1 phase 5 uM incubated for 24 to 72 hrs by PI staining based flow cytometric analysis; format: functional; conditions: time lower […], time upper […]
NCI-H522 [13] = assay: Induction of cell cycle arrest in human NCI-H522 cells assessed as accumulation at G2/M phase 5 uM incubated for 24 to 72 hrs by PI staining based flow cytometric analysis; format: functional; conditions: time lower […], time upper […]
[14] = tested on: Panel NCI-60 (60 carcinoma cell lines); assay: Cytotoxicity against human NCI-60 cells assessed as cell growth inhibition incubated for 24 hrs by MTT assay; format: functional, cell-based
How it was run: (§2)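 Run within the NCI-60 DTP screen: a single-dose test at 10 μM across about sixty human tumour lines, read as Growth % and mean inhibition. Selected compounds then went to a five-dose assay to derive GI50. Both were single experiments without replicates.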

HL-60 = assay: Cytotoxicity against human HL-60 cells assessed as cell growth inhibition incubated for 24 hrs by MTT assay; format: functional, cell-based
K562 = assay: Cytotoxicity against human K562 cells assessed as cell growth inhibition incubated for 24 hrs by MTT assay; format: functional, cell-based
MOLT-4 = assay: Cytotoxicity against human MOLT-4 cells assessed as cell growth inhibition incubated for 24 hrs by MTT assay; format: functional, cell-based
RPMI-8226 = assay: Cytotoxicity against human RPMI-8226 cells assessed as cell growth inhibition incubated for 24 hrs by MTT assay; conditions: RPMI-8226, 24 h
SR = assay: Cytotoxicity against human SR cells assessed as cell growth inhibition incubated for 24 hrs by MTT assay; format: functional, cell-based
A549 = assay: Cytotoxicity against human A549 cells assessed as cell growth inhibition incubated for 24 hrs by MTT assay; format: functional, cell-based
EKVX = assay: Cytotoxicity against human EKVX cells assessed as cell growth inhibition incubated for 24 hrs by MTT assay; format: functional, cell-based; how it was run: as §2
HOP-62 = assay: Cytotoxicity against human HOP-62 cells assessed as cell growth inhibition incubated for 24 hrs by MTT assay; format: functional, cell-based
HOP-92 = assay: Cytotoxicity against human HOP-92 cells assessed as cell growth inhibition incubated for 24 hrs by MTT assay; format: functional, cell-based; how it was run: as §2
NCI-H226 = assay: Cytotoxicity against human NCI-H226 cells assessed as cell growth inhibition incubated for 24 hrs by MTT assay; format: functional, cell-based
NCI-H322M = assay: Cytotoxicity against human NCI-H322M cells assessed as cell growth inhibition incubated for 24 hrs by MTT assay; format: functional, cell-based; how it was run: as §2
NCI-H460 = assay: Cytotoxicity against human NCI-H460 cells assessed as cell growth inhibition incubated for 24 hrs by MTT assay; format: functional, cell-based
NCI-H522 [15] = assay: Cytotoxicity against human NCI-H522 cells assessed as cell growth inhibition incubated for 24 hrs by MTT assay; format: functional, cell-based
SF-539 = assay: Cytotoxicity against human SF-539 cells assessed as cell growth inhibition incubated for 24 hrs by MTT assay; conditions: SF-539, 24 h
NCI-H23 = assay: Cytotoxicity against human NCI-H23 cells assessed as cell growth inhibition at 10 uM incubated for 24 hrs by MTT assay; conditions: NCI-H23, 24 h

Chain of Histone deacetylase 1 (Q13547 whole entry, the tested form may be a part): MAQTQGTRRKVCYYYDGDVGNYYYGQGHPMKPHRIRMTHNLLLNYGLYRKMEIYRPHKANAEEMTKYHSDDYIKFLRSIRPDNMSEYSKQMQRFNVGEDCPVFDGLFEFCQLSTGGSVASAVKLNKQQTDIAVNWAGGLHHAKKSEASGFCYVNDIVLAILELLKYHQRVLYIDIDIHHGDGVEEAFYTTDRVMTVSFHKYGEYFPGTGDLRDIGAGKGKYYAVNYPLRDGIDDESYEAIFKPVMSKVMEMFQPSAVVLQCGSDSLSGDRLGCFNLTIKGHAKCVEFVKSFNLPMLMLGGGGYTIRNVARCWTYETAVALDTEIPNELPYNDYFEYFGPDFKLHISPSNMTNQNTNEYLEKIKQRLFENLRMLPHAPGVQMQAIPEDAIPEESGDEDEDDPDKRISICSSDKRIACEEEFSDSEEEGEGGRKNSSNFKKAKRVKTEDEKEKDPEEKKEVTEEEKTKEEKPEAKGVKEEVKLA
Chain of Histone deacetylase 3 (O15379 whole entry): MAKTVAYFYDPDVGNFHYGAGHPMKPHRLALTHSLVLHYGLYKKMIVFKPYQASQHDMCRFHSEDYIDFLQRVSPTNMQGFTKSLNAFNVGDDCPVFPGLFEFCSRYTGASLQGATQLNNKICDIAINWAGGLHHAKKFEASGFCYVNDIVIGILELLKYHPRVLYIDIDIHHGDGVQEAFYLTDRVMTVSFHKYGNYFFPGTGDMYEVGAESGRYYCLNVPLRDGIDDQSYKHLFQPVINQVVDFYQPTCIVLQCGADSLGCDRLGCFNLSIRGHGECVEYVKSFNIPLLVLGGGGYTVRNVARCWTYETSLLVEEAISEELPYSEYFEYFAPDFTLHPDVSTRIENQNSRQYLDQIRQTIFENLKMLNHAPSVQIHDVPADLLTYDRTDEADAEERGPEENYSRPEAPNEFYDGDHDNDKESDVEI
Chain of Histone deacetylase 2 (Q92769 whole entry, the tested form may be a part): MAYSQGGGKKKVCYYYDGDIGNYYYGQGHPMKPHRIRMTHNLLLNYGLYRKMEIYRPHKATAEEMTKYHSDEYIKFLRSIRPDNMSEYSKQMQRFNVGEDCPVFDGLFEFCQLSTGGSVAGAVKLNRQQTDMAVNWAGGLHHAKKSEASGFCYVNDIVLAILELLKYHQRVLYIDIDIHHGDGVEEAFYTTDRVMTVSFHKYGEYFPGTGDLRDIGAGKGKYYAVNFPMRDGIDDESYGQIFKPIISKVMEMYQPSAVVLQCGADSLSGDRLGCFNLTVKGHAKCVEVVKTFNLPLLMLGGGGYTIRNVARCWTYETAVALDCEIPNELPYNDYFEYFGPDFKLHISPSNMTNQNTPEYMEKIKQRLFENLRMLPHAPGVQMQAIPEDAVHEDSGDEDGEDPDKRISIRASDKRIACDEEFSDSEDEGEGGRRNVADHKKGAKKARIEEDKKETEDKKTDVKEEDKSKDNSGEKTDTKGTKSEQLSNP
Chain of Histone deacetylase 4 (P56524 whole entry, the tested form may be a part): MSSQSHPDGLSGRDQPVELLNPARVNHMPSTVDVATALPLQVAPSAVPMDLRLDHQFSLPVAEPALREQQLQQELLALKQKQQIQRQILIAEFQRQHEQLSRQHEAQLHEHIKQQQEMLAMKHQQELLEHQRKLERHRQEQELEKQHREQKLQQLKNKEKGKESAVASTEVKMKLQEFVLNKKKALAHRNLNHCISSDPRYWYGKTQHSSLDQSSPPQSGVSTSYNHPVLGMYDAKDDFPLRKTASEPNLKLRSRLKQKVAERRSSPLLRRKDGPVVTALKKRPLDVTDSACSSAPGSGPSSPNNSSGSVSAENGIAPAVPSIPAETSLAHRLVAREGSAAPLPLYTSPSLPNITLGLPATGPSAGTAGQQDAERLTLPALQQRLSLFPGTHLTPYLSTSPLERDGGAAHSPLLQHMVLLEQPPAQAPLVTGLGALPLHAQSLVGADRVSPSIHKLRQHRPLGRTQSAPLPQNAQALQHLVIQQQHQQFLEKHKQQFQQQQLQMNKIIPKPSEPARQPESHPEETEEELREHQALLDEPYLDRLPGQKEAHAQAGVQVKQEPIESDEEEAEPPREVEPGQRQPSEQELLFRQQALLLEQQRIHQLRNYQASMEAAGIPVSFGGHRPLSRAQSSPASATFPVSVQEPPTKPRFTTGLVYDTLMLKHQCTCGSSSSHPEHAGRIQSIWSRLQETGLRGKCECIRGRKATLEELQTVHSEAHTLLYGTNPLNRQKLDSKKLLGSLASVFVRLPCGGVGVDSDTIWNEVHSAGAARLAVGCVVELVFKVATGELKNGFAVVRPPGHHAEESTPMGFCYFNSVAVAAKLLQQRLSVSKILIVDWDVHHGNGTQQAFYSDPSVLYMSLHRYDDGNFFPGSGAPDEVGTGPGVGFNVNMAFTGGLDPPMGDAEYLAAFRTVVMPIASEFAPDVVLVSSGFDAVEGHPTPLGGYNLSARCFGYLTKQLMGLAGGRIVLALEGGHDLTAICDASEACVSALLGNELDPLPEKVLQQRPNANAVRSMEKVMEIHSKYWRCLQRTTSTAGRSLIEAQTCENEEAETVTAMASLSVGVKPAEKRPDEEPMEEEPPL

## C#Cc1nc(/C=C\CCCCCC(=O)NO)cs1
NCI-H522 [1]
  IC50: 1070 nM
HCT-116
  IC50: 1190 nM
NCI-H522 [2]
  Activity: Active
Histone deacetylase 1
  IC50: 130 nM
[3]
  IC50: 25 nM
Histone deacetylase 3
  IC50: 300 nM
Histone deacetylase 8
  IC50: 470 nM

## C#Cc1nc(/C=C/C(=O)NO)cs1
[4]
  inhibition: Active
Histone deacetylase 1
  IC50: 890 nM
Histone deacetylase 2
  IC50: 1700 nM
[3]
  IC50: 160 nM
Histone deacetylase 3
  IC50: 1100 nM
Histone deacetylase 8
  IC50: 1800 nM

## C#Cc1nc(/C=C/CCCCCC(=O)NO)cs1
NCI-H522 [1]
  IC50: 1590 nM
HCT-116
  IC50: 4960 nM
Histone deacetylase 1
  IC50: 72 nM
[3]
  IC50: 10 nM
Histone deacetylase 3
  IC50: 91 nM
Histone deacetylase 8
  IC50: 270 nM
Histone deacetylase 4
  IC50: 8600 nM

## C#Cc1nc(C2=C(C)[C@@H](O)CC2)cs1
[5]
  IC50 at 30 min: 15100 nM
NCI-H522 [6]
  Activity: Active
NCI-H522 [7]
  Activity: Active

## C#Cc1nc(C(=O)NCCCCCCC(=O)NO)cs1
NCI-H522 [2]
  Activity: Active
[5]
  IC50 at 30 min: 8370 nM
[8]
  Activity: Non-Toxic
NCI-H522 [9]
  Activity: Active
Histone deacetylase 1
  IC50: 67 nM
Histone deacetylase 2
  IC50: 93 nM
[3]
  IC50: 1 nM
Histone deacetylase 3
  IC50: 50 nM
Histone deacetylase 8
  IC50: 320 nM
NCI-H522 [10]
  Activity: Active
NCI-H522 [11]
  Activity: Active
NCI-H522 [12]
  Activity: Active
NCI-H522 [13]
  Activity: Active
[14]
  Activity: Active
HL-60
  Activity: Active
K562
  Activity: Active
MOLT-4
  Activity: Active
RPMI-8226
  GI50: 350 nM
SR
  Activity: Active
A549
  Activity: Active
EKVX
  Activity: Active
HOP-62
  Activity: Active
HOP-92
  Activity: Active
NCI-H226
  Activity: Active
NCI-H322M
  Activity: Active
NCI-H460
  Activity: Active
NCI-H522 [15]
  Activity: Active
SF-539
  GI50: 1000 nM
NCI-H23
  GI50: 780 nM

## C#Cc1nc(/C=C\CCCCCC(=O)OCC)cs1
NCI-H522 [2]
  Activity: Active
